Screening data: PubChem BioAssay, Johns Hopkins Ion Channel Center
KCNQ1 pot = human KCNQ1 channel potentiation or activation. AID 2648. P51787. actives 0.35% (n = 310,000). CHO-K1 KCNQ1, thallium flux FluxOR fluorescence; stronger effect = higher value. B-score at 10 µM;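 active = fluorescence ratio B-score, a plate-corrected score, at least three library SD, with initial intensity B-score within 5 SD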
Target sequence (P51787 whole entry, looked up): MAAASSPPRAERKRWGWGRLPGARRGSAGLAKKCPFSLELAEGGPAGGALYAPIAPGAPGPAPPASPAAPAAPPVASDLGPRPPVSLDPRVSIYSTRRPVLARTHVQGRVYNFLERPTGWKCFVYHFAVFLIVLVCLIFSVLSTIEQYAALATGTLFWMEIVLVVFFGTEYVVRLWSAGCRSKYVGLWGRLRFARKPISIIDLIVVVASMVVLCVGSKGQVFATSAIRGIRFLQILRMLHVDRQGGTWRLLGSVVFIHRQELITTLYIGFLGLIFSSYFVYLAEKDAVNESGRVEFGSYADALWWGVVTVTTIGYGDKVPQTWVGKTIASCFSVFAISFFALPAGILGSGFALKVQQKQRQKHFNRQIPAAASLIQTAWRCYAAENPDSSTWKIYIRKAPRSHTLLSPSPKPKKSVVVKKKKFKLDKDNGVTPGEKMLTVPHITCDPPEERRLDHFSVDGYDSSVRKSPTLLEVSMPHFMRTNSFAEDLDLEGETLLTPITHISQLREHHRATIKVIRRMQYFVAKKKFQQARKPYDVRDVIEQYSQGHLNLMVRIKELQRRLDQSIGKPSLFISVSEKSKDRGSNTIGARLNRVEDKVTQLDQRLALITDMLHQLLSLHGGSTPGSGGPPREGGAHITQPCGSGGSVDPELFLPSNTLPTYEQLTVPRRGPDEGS
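System: Stable KCNQ1 CHO-K1 line | Incubation: 90 min dye loading and 20 min compound exposure, both at room temperature | Measure: Ratio B score | Medium: Assay buffer for compound exposure, DMSO matched across wells | Compound dosing: Single-concentration screen | Probe or stimulus: K+/Tl+ depolarizing stimulus | Measured by: Kinetic FluxOR fluorescence, 10 s baseline plus 110 s post-stimulus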
Kir21 inh = blocks the mouse Kir2.1 inward-rectifier potassium channel; B-score at 10 µM; P35561; actives 0.85% (n = 310,000); AID 1672; HEK293-Kir2.1, FluxOR thallium flux fluorescence; stronger effect = lower value;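 active = fluorescence ratio B-score at or below minus 3 SD of library scores, with starting-brightness B-score within 2 SD, cut at about -4.2 in these data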;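 note: channel flux triggered by added potassium and thallium sulfate stimulus; B-score of peak minus minimum fluorescence over baseline after thallium stimulus; more negative B-score means stronger Kir2.1 block with less thallium influx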
KCNK3 block = human KCNK3 channel inhibition, primary screen; O14649; CHO-KCNK3 thallium flux, FluxOR fluorescence; stronger effect = lower value; B-score at 10 µM; actives 0.84% (n = 340,000); AID 602410;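 active = B-score under library mean minus 4 SD, starting fluorescence ratio at most library mean plus 5 SD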;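 note: more negative B-score means stronger inhibition of thallium flux through KCNK3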
KCNK9 block = human KCNK9 channel inhibition | Q9NPC2 | B-score at 10 µM | actives 1.2% (n = 310,000) | HEK293 KCNK9, FluxOR thallium flux fluorescence; stronger effect = lower value | AID 488922;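 active = ratio B-score over 3 SD below the library mean, with starting fluorescence within 5 SD of its mean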;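 note: negative B-score means less thallium flux so channel inhibition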
KCNQ1 inh = human KCNQ1 channel inhibition; B-score at 10 µM; actives 1.3% (n = 310,000); AID 2642; P51787; CHO-K1 KCNQ1, FluxOR thallium flux fluorescence; stronger effect = higher value;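 active = compounds whose thallium flux B-score, printed positive for inhibition, exceeds three library SD while starting fluorescence stays within three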;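 note: channel opened by potassium depolarization with thallium stimulus after 20 min compound exposure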
hERG protect = hERG (human) protection from proarrhythmic block | Q12809 | CHO-hERG, FluxOR thallium flux, dofetilide IC70 present | activation (rescue from dofetilide block), less the hit threshold, % at 10 µM | actives 0.51% (n = 310,000);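 active = activation above the mean of controls blocked by dofetilide plus 5 SD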;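 note: thallium influx through hERG after potassium depolarization seen as dye fluorescence rise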
KCNK9 block conf = confirmation of human KCNK9 potassium channel inhibitors; shares compounds with KCNK9 block; HEK293 KCNK9 cells, FluxOR thallium flux fluorescence; inhibition, % at 10 µM; actives 43% (n = 4,900); AID 492992;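 active = thallium signal inhibited by more than 5 SD of the compound-free buffer control wells, on both duplicate plates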
Kir2-1 spec = selectivity of KCNK9 modulators against mouse Kir2.1. Kir2.1 cells, FluxOR thallium flux fluorescence. inhibition, % at 10 µM. AID 492993. shares compounds with KCNK9 block. actives 4% (n = 4,900);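 active = thallium signal drop more than 5 SD beyond the mean of the no-compound control wells, seen in both duplicate plates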;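 note: signal is fluorescence rise after thallium addition divided by baseline fluorescence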
HEK293 Tl ctr = second check of KCNK9 modulator effects in non-induced HEK293 cells; shares compounds with KCNK9 block; FluxOR thallium flux; inhibition, % at 10 µM; actives 40% (n = 4,900);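 active = thallium signal drop beyond 5 SD of the untreated control mean, on both duplicate plates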
Each line names hits and unclear results; the compound was inactive in the other large screens (follow-up assays come after a bar, where shown). Most compounds without a hit are left out; they make up all but 3.8% or so of the library.

CC1CN(S(=O)(=O)c2ccc(C(=O)Nc3nnc(-c4ccc5c(c4)CCCC5)o3)cc2)CC(C)O1 (stereo not drawn)	none | KCNK9 block conf inactive | Kir2-1 spec inactive | HEK293 Tl ctr inactive
CCN=c1scc(-c2ccco2)n1/N=C/c1ccc(OC)c(O)c1	none | KCNK9 block conf inactive | Kir2-1 spec inactive | HEK293 Tl ctr inactive
Cc1ccc(NC(=O)c2cccs2)cc1NC(=O)c1ccccc1Cl	none
O=C(c1ccco1)N1CCN(c2ncnc3scc(-c4cccs4)c23)CC1	none
CCn1c(CCCOc2ccc(Cl)cc2Cl)nnc1SCC(=O)Nc1cc(F)ccc1C	KCNK9 block -9.7 | KCNK9 block conf 58% | Kir2-1 spec inactive | HEK293 Tl ctr 30%
CCc1nnc(NS(=O)(=O)c2ccc(NCc3cc(Br)ccc3O)cc2)s1	none | KCNK9 block conf inactive | Kir2-1 spec inactive | HEK293 Tl ctr inactive
S=C(NCCc1ccccc1)N/N=C/c1ccccc1Cl	none | KCNK9 block conf inactive | Kir2-1 spec inactive | HEK293 Tl ctr inactive
CSc1ccc(C(=O)C2CCCN(C(=O)c3cc4cc(F)ccc4[nH]3)C2)cc1 (stereo not drawn)	none | KCNK9 block conf inactive | Kir2-1 spec inactive | HEK293 Tl ctr inactive
COc1ccccc1CN1CCN(Cc2nc(Cc3ccccc3)no2)CC1	none | KCNK9 block conf inactive | Kir2-1 spec inactive | HEK293 Tl ctr inactive
O=C1NC(=O)c2cc(Oc3ccc([N+](=O)[O-])cc3)ccc21	none
O=C(NN1C(=O)C2C(c3ccccc3)C=CC(c3ccccc3)C2C1=O)c1cccc(Br)c1 (stereo not drawn)	KCNK9 block -12, hERG protect 11 | KCNK9 block conf 62% | Kir2-1 spec inactive | HEK293 Tl ctr 37%
O=C(COC(=O)c1ccccc1NC(=O)c1ccccc1)c1cccc([N+](=O)[O-])c1	KCNK9 block -14 | KCNK9 block conf 69% | Kir2-1 spec inactive | HEK293 Tl ctr 32%
O=C1CCCc2nc(N3CCN(C(=O)c4ccco4)CC3)ncc21	none
CCOc1ccc(Cl)cc1C1=CC(=O)C[C@H](c2ccc(OC)cc2)C1	none (no result: KCNQ1 pot, Kir21 inh, KCNK9 block, KCNQ1 inh, hERG protect)
Cc1onc(-c2ccccc2)c1C(=O)Nc1nc(-c2cc(F)ccc2F)cs1	none
Cc1cccc(C)c1NC(=O)C(NC=O)c1ccc(Cl)cc1 (stereo not drawn)	none
CC1(C)Oc2ccc3ccc(=O)oc3c2/C(=C/NC2CCCCC2)C1=O	KCNK9 block -11, KCNQ1 inh 8 | KCNK9 block conf 35% | Kir2-1 spec inactive | HEK293 Tl ctr 34%
CC/C(=N/NC(=O)c1ccc2c(c1)OCO2)c1ccccc1O	none
CC1CN(S(=O)(=O)c2ccc(C(=O)Nc3nnc(-c4ccccn4)o3)cc2)CC(C)O1 (stereo not drawn)	none
CCN(CC(=O)Nc1c(F)cccc1F)C(=O)c1ccc(=O)n(C)n1	none (no result: KCNQ1 pot, Kir21 inh, KCNK9 block, KCNQ1 inh, hERG protect)
CC(C)c1cc(C(N)=O)c(NC(=O)c2cccc(COc3ccc(Cl)cc3)c2)s1	none
O=C(NC1CC1)c1cccc(NC(=O)c2cnn(-c3ccccc3)n2)c1	none (no result: KCNQ1 pot, Kir21 inh, KCNK9 block, KCNQ1 inh, hERG protect)
O=C(/C=C/c1ccccc1)NCCc1nc2ccccc2[nH]1	none
CCOC(=O)c1c(-c2ccc(-c3ccccc3)cc2)csc1NC(=O)C1C2CCC(O2)C1C(=O)O (stereo not drawn)	none | KCNK9 block conf inactive | Kir2-1 spec inactive | HEK293 Tl ctr inactive
O=C(NCc1ccccn1)c1ccc(Cl)c(S(=O)(=O)NCc2ccccc2)c1	none (no result: KCNQ1 pot, Kir21 inh, KCNK9 block, KCNQ1 inh, hERG protect)
CO/N=C/NC(=O)Cc1cn(-c2ncc(C(F)(F)F)cc2Cl)c2ccccc12	none
CC(N=c1ccccn1C(=O)Nc1ccc(F)cc1)c1ccco1 (stereo not drawn)	none
Cc1ccc(C)c(CN2CCNC2=O)c1	none
COc1ccccc1C(c1nnnn1C(C)(C)C)N1CCN(C(=O)c2ccco2)CC1 (stereo not drawn)	KCNK9 block -14 | KCNK9 block conf 54% | Kir2-1 spec inactive | HEK293 Tl ctr 46%
C#Cc1cccc(C(=O)N2CCCC(C(=O)c3ccc(OC)cc3C)C2)c1 (stereo not drawn)	Kir21 inh -4.3 | KCNK9 block conf inactive | Kir2-1 spec inactive | HEK293 Tl ctr inactive
O=[N+]([O-])c1ccc(Cl)c(S(=O)(=O)N2CCCCCC2)c1	KCNK9 block -11 | KCNK9 block conf inactive | Kir2-1 spec inactive | HEK293 Tl ctr 24%
CC(CC(=O)NCc1ccco1)S(=O)(=O)c1ccc2c(c1)CCN2C(=O)C1CC1 (stereo not drawn)	none
CCOC(=O)c1c(C)[nH]c(N=Nc2ccccc2C)c1C	KCNK9 block -9.4 | KCNK9 block conf 52% | Kir2-1 spec inactive | HEK293 Tl ctr inactive
CCOC(=O)c1n[nH]n2c1nc(=O)c1ccccc12	none
Brc1ccc(N=Nc2ccc3ccccc3n2)cc1	KCNK9 block -10 | KCNK9 block conf 42% | Kir2-1 spec inactive | HEK293 Tl ctr 82%
CCOC(=O)c1cnc2ccc(C(=O)OC)cc2c1Nc1ccc2c(c1)OCCO2	none
Cc1ccc([N+](=O)[O-])cc1NC(=O)CN(C(=O)c1ccccc1Cl)C1CCCCC1	KCNK9 block -9.6 | KCNK9 block conf 50% | Kir2-1 spec inactive | HEK293 Tl ctr inactive
COc1cc(C2Sc3ccccc3NC3=C2C(=O)OC3)cc(OC)c1OC (stereo not drawn)	none
N#Cc1ccc(-c2c(-c3ccccc3)ncc3cc(F)ccc23)cc1	none (no result: KCNQ1 pot, Kir21 inh, KCNK9 block, KCNQ1 inh, hERG protect)
COc1ccc(NC(=O)CN2CCN(CC(=O)Nc3cc(OC)cc(OC)c3)CC2)cc1	none (no result: KCNQ1 pot, Kir21 inh, KCNK9 block, KCNQ1 inh, hERG protect)
Cc1cccc(OCCn2c(-c3ccco3)nc3ccccc32)c1	KCNK9 block -10 | KCNK9 block conf 30% | Kir2-1 spec inactive | HEK293 Tl ctr 34%
CSc1ccc(CNC(=O)C2CCC(=O)N(CCc3cccc(F)c3)C2)cc1 (stereo not drawn)	none
C/C(=N\NC(=S)NCCc1ccccc1)c1ccc(Cl)cc1	none | KCNK9 block conf inactive | Kir2-1 spec inactive | HEK293 Tl ctr inactive
O=C(O)c1ccc(CS(=O)(=O)c2ccc(Br)cc2)cc1	none
CCOC(=O)Nc1nc2ccc(Cn3cccc3)cc2[nH]1	none (no result: KCNQ1 pot, Kir21 inh, KCNK9 block, KCNQ1 inh, hERG protect)
CCOc1ccc(NC(=S)N(CCc2c(C)[nH]c3ccccc23)Cc2cccnc2)cc1	none
